Active and inactive are the calls of the source. The calls are words filed in the database; no cut-off is given here.
Columns and labels:
L1210 = test: In vitro cytotoxicity against L1210 cells was determined after 48 hours of incubation; format: functional, Mus musculus; details: Mus musculus, L1210, 48 h; read-out: ID50 (the source's name)
How it was run: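 Exponentially growing L1210 cells were cultured in RPMI 1640 with 2 mM glutamine, penicillin/streptomycin and 10% fetal calf serum, under 5% CO2 at 37 °C. Drugs dissolved in distilled water were added to cells at 0.8 × 10^5 cells/mL for 48 h, then cells were counted. ID50 was estimated by regression of dose-response data, as the mean of two values from two independent experiments.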

Calf thymus DNA = test: Binding affinity for DNA by ethidium bromide displacement assay; format: nucleic-acid assay; details: Bos taurus
How it was run: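 Competitive ethidium bromide displacement with calf thymus DNA at 10 µg/mL in 20 mM Na phosphate buffer, 0.1 M NaCl, 1 mM EDTA, pH 7.4. The apparent DNA affinity constant is given in 10^6 M^-1 ± standard deviation, from 6 values across two independent experiments.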

Mus musculus [1] = test: In vivo antitumor activity was determined against P388 leukemia cells expressed as treated/control at the dose of (1.25-80)mg/kg; IA = Inactive; format: functional, organism-based
How it was run: (§1)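 Following NCI protocols, 10^6 viable P388 leukemia cells were inoculated ip on day 0 into male or female CDF1 hybrid mice, 10 per test group. Compounds in distilled water were given ip (0.1 mL/10 g body weight) at various doses on days 1–5. T/C = median survival day of treated / median survival day of negative controls × 100.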

Mus musculus [2] = test: In vivo antitumor activity was determined against P388 leukemia cells expressed as treated/control at the dose of (1.25-40)mg/kg; IA = Inactive; format: functional, organism-based; how it was run: as §1
Mus musculus [3] = test: In vivo antitumor activity was determined against P388 leukemia cells expressed as treated/control at the dose of (0.30-60)mg/kg; IA = Inactive; format: functional, organism-based; how it was run: as §1
Mus musculus [4] = test: In vivo antitumor activity was determined against P388 leukemia cells expressed as treated/control at the dose of (5-20)mg/kg; IA = Inactive; format: functional, organism-based; how it was run: as §1
Mus musculus [5] = test: In vivo antitumor activity was determined against P388 leukemia cells expressed as treated/control at the dose of 50 mg/kg;T = toxic at this dose; format: organism-based; set-up: dose 50 mg/kg; how it was run: as §1
Mus musculus [6] = test: In vivo antitumor activity was determined against P388 leukemia cells expressed as treated/control at the dosae of (2.5-40)mg/kg; IA = Inactive; format: functional, organism-based; how it was run: as §1

SMILES	K aff (Calf thymus DNA) [M⁻¹]	IC50 (L1210) [µM]	T/C (Mus musculus [1])	T/C (Mus musculus [2])	T/C (Mus musculus [3])	T/C (Mus musculus [4])	T/C (Mus musculus [5])	T/C (Mus musculus [6])
CCN(CC)CCCN(C)c1[nH]cc(C)c2nc3ccncc3c1-2	6000	224	–	–	inactive	–	–	–
CCN(CC)CCCCNc1[nH]cc(C)c2nc3ccncc3c1-2	30000	12	–	–	–	inactive	Toxic	–
CCN(CC)CCCNc1ncc(C)c2c1c1cnccc1n2Cc1ccccc1	2000	6.4	–	–	–	–	–	inactive

The next lines start with results.

K aff (Calf thymus DNA) [M⁻¹]	SMILES	IC50 (L1210) [µM]	T/C (Mus musculus [1])	T/C (Mus musculus [2])	T/C (Mus musculus [3])	T/C (Mus musculus [4])	T/C (Mus musculus [5])	T/C (Mus musculus [6])
27000	Cc1c[nH]c(NCCCN2CCN(C)CC2)c2c3cnccc3nc1-2	59	inactive	–	–	–	–	–
20000	Cc1c[nH]c(NCCCN2CCOCC2)c2c3cnccc3nc1-2	19.2	–	inactive	–	–	–	–
